Results: ChEMBL document CHEMBL3244185, “Synthesis and antiprotozoal activity of 2,5-bis(4-guanylphenyl)furans” (J Med Chem, 1977)
Activity calls are given as the source filed them. No cut-off for these calls is given here.

Legend:
[1] = system: Trypanosoma brucei rhodesiense; test: Antitrypanosomal activity against Trypanosoma rhodesiense CT infected in ICR/HA Swiss mouse assessed as increase in mean survival time at 40 mg/kg; format: functional
Summary of the method: (§1)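 Mice, five per dosage level, each dosed in mg of compound per kg body weight. ΔMST is the increase in mean survival time of treated over untreated infected controls, in days. A cure is a 30-day survival increase over controls, with at most five cures per dose. Deaths attributed to compound toxicity were scored as toxic deaths.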

[2] = system: Trypanosoma brucei rhodesiense; test: Antitrypanosomal activity against Trypanosoma rhodesiense CT infected in ICR/HA Swiss mouse assessed as increase in mean survival time at 20 mg/kg; format: functional; summary of the method: as §1
Mus musculus [3] = test: Toxicity in ICR/HA Swiss mouse infected with Trypanosoma rhodesiense CT assessed as mortality at 320 mg/kg; format: organism-based; design: dose 320 mg/kg; settings: in vivo; summary of the method: as §1
[4] = system: Trypanosoma brucei rhodesiense; test: Antitrypanosomal activity against Trypanosoma rhodesiense CT infected in ICR/HA Swiss mouse assessed as 30-day increase in survival time at 80 mg/kg relative to control; format: functional, organism-based; design: dose 80 mg/kg
Summary of the method: (§2)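 Mice infected with T. rhodesiense, dosed per mg of compound per kg body weight, five mice per dose level. A cure means survival extended 30 days beyond untreated controls, so at most five cures per dose. Non-curative effects are given as ΔMST, the gain in mean survival time in days versus controls. Toxic deaths are flagged separately.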

Plasmodium berghei [5] = test: Antimalarial activity against Plasmodium berghei infected in mouse up to 640 mg/kg, sc administered 72 hrs post infection; format: functional, organism-based; design: dose 640 mg/kg
Summary of the method: (§3)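 Antimalarial screen in P. berghei-infected mice, doses in mg/kg. The read-out is the gain in mean survival time of treated animals over untreated controls. Toxicity is recorded at the dose levels tested.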

Mus musculus [6] = test: Toxicity in ICR/HA Swiss mouse infected with Trypanosoma rhodesiense CT assessed as mortality at 640 mg/kg; format: organism-based; design: dose 640 mg/kg; settings: in vivo; summary of the method: as §1
Mus musculus [7] = test: Toxicity in ICR/HA Swiss mouse infected with Trypanosoma rhodesiense CT assessed as mortality at 160 mg/kg; format: organism-based; design: dose 160 mg/kg; settings: in vivo; summary of the method: as §1
[8] = system: Trypanosoma brucei rhodesiense; test: Antitrypanosomal activity against Trypanosoma rhodesiense CT infected in ICR/HA Swiss mouse assessed as increase in mean survival time at 2.5 mg/kg; format: functional; summary of the method: as §1
[9] = system: Trypanosoma brucei rhodesiense; test: Antitrypanosomal activity against Trypanosoma rhodesiense CT infected in ICR/HA Swiss mouse assessed as increase in mean survival time at 0.42 mg/kg; format: functional; summary of the method: as §1
[10] = system: Trypanosoma brucei rhodesiense; test: Antitrypanosomal activity against Trypanosoma rhodesiense CT infected in ICR/HA Swiss mouse assessed as 30-day increase in survival time at 20 mg/kg relative to control; format: functional, organism-based; design: dose 20 mg/kg; summary of the method: as §2
[11] = system: Trypanosoma brucei rhodesiense; test: Antitrypanosomal activity against Trypanosoma rhodesiense CT infected in ICR/HA Swiss mouse assessed as 30-day increase in survival time at 40 mg/kg relative to control; format: functional, organism-based; design: dose 40 mg/kg; summary of the method: as §2
[12] = system: Trypanosoma brucei rhodesiense; test: Antitrypanosomal activity against Trypanosoma rhodesiense CT infected in ICR/HA Swiss mouse assessed as increase in mean survival time at 0.83 mg/kg; format: functional; summary of the method: as §1
[13] = system: Trypanosoma brucei rhodesiense; test: Antitrypanosomal activity against Trypanosoma rhodesiense CT infected in ICR/HA Swiss mouse assessed as 30-day increase in survival time at 10 mg/kg relative to control; format: functional, organism-based; design: dose 10 mg/kg; summary of the method: as §2
[14] = system: Trypanosoma brucei rhodesiense; test: Antitrypanosomal activity against Trypanosoma rhodesiense CT infected in ICR/HA Swiss mouse assessed as 30-day increase in survival time at 160 mg/kg relative to control; format: functional, organism-based; design: dose 160 mg/kg; summary of the method: as §2
[15] = system: Trypanosoma brucei rhodesiense; test: Antitrypanosomal activity against Trypanosoma rhodesiense CT infected in ICR/HA Swiss mouse assessed as increase in mean survival time at 1.25 mg/kg; format: functional; summary of the method: as §1
[16] = system: Trypanosoma brucei rhodesiense; test: Antitrypanosomal activity against Trypanosoma rhodesiense CT infected in ICR/HA Swiss mouse assessed as increase in mean survival time at 0.21 mg/kg; format: functional; summary of the method: as §1
[17] = system: Trypanosoma brucei rhodesiense; test: Antitrypanosomal activity against Trypanosoma rhodesiense CT infected in ICR/HA Swiss mouse assessed as 30-day increase in survival time at 320 mg/kg relative to control; format: functional, organism-based; design: dose 320 mg/kg; summary of the method: as §2
Mus musculus [18] = test: Toxicity in ICR/HA Swiss mouse infected with Trypanosoma rhodesiense CT assessed as mortality at 40 mg/kg; format: organism-based; design: dose 40 mg/kg; settings: in vivo; summary of the method: as §1
Mus musculus [19] = test: Toxicity in ICR/HA Swiss mouse infected with Trypanosoma rhodesiense CT assessed as mortality at 20 mg/kg; format: organism-based; design: dose 20 mg/kg; settings: in vivo; summary of the method: as §1
[20] = system: Trypanosoma brucei rhodesiense; test: Antitrypanosomal activity against Trypanosoma rhodesiense CT infected in ICR/HA Swiss mouse assessed as increase in mean survival time at 5 mg/kg; format: functional; summary of the method: as §1
[21] = system: Trypanosoma brucei rhodesiense; test: Antitrypanosomal activity against Trypanosoma rhodesiense CT infected in ICR/HA Swiss mouse assessed as 30-day increase in survival time at 2.5 mg/kg relative to control; format: functional, organism-based; design: dose 2.5 mg/kg; summary of the method: as §2
[22] = system: Trypanosoma brucei rhodesiense; test: Antitrypanosomal activity against Trypanosoma rhodesiense CT infected in ICR/HA Swiss mouse assessed as 30-day increase in survival time at 640 mg/kg relative to control; format: functional, organism-based; design: dose 640 mg/kg; summary of the method: as §2
[23] = system: Trypanosoma brucei rhodesiense; test: Antitrypanosomal activity against Trypanosoma rhodesiense CT infected in ICR/HA Swiss mouse assessed as 30-day increase in survival time at 5 mg/kg relative to control; format: functional, organism-based; design: dose 5 mg/kg; summary of the method: as §2
Plasmodium berghei [24] = test: Antimalarial activity against Plasmodium berghei infected in mouse assessed as increase in mean survival time at 320 mg/kg, sc administered 72 hrs post infection; format: functional; settings: route subcutaneous
Mus musculus [25] = test: Toxicity in mouse infected with Plasmodium berghei at 640 mg/kg, sc administered 72 hrs post infection; format: organism-based; design: dose 640 mg/kg, route subcutaneous; settings: in vivo; summary of the method: as §3
[26] = system: Trypanosoma brucei rhodesiense; test: Antitrypanosomal activity against Trypanosoma rhodesiense CT infected in ICR/HA Swiss mouse assessed as 30-day increase in survival time at 0.83 mg/kg relative to control; format: functional, organism-based; design: dose 0.83 mg/kg; summary of the method: as §2
[27] = system: Trypanosoma brucei rhodesiense; test: Antitrypanosomal activity against Trypanosoma rhodesiense CT infected in ICR/HA Swiss mouse assessed as 30-day increase in survival time at 1.25 mg/kg relative to control; format: functional, organism-based; design: dose 1.25 mg/kg; summary of the method: as §2
Plasmodium berghei [28] = test: Antimalarial activity against Plasmodium berghei infected in mouse assessed as increase in mean survival time at 640 mg/kg, sc administered 72 hrs post infection; format: functional; settings: route subcutaneous

| Structure (SMILES) | Activity [4] | Activity (Plasmodium berghei [5]) | Activity [10] | Activity [11] | Activity [13] | Activity [14] | Activity [17] | Activity [23] | other results |
| --- | --- | --- | --- | --- | --- | --- | --- | --- | --- |
| CN1CCN[C+]1c1ccc(-c2ccc(-c3ccc([C+]4NCCN4C)cc3)o2)cc1.[Cl-].[Cl-] | Active | inactive |  |  |  |  |  |  | Survival [1]: 5.5 days; Survival [2]: 1.1 days; Activity (Mus musculus [3]): Toxic; Activity (Mus musculus [6]): Toxic; Activity (Mus musculus [7]): Toxic |
| N[C+](N)c1ccc(-c2oc(-c3ccc([C+](N)N)cc3)c(Cl)c2Cl)cc1.[Cl-].[Cl-] | Active | inactive | Active | Active | Active | Active | Active |  | Survival [8]: 6.2 days; Survival [9]: 0.4 days; Survival [12]: 0.8 days; Survival [15]: 2 days; Survival [16]: 0.2 days |
| CN1CCCN[C+]1c1ccc(-c2ccc(-c3ccc([C+]4NCCCN4C)cc3)o2)cc1.[Cl-].[Cl-] |  | inactive |  |  |  |  |  |  | Survival [8]: 0.3 days; Activity (Mus musculus [18]): Toxic; Activity (Mus musculus [19]): Toxic; Survival [20]: 0.7 days; Activity (Mus musculus [6]): Toxic; Activity (Mus musculus [7]): Toxic |
| Cc1c(-c2ccc([C+]3NCCCN3)cc2)oc(-c2ccc([C+]3NCCCN3)cc2)c1C.[Cl-].[Cl-] | Active | inactive | Active | Active | Active |  |  |  | Activity (Mus musculus [3]): Toxic; Activity (Mus musculus [6]): Toxic; Survival [15]: 3.2 days |
| N=C(N)c1ccc(/C=C/c2ccc(C(=N)N)cc2O)cc1 | Active |  | Active | Active | Active | Active | Active | Active | Activity [21]: Active; Activity [22]: Active |
| Cl.Cl.c1cc(-c2ccc(-c3ccc(C4=NCCCN4)cc3)o2)ccc1C1=NCCCN1 | Active |  | Active | Active |  | Active |  |  | Survival (Plasmodium berghei [24]): 12 days; Activity (Mus musculus [25]): Toxic |
| Cc1cc(-c2ccc([C+](N)N)cc2)oc1-c1ccc([C+](N)N)cc1 | Active | inactive | Active | Active | Active | Active | Active | Active | Activity [26]: Active; Activity [21]: Active; Activity [27]: Active |
| N[C+](N)c1ccc(-c2ccc(-c3ccc([C+](N)N)cc3)o2)cc1 | Active | inactive | Active | Active | Active | Active | Active | Active | Activity [22]: Active |
| N=C(N)c1ccc(/C=C/c2ccc(C(=N)N)cc2)cc1 | Active |  | Active | Active | Active | Active | Active | Active | Activity [21]: Active; Activity [22]: Active |
| CN1CCN(C)[C+]1c1ccc(-c2ccc(-c3ccc([C+]4N(C)CCN4C)cc3)o2)cc1.[Cl-].[Cl-] |  | inactive |  |  |  |  |  |  | Activity (Mus musculus [18]): Toxic; Activity (Mus musculus [6]): Toxic; Activity (Mus musculus [7]): Toxic |
| Cc1c(-c2ccc([C+](N)N)cc2)oc(-c2ccc([C+](N)N)cc2)c1Cl.[Cl-].[Cl-] | Active | inactive | Active | Active | Active | Active | Active | Active | Survival [16]: 2.1 days |
| [Cl-].[Cl-].c1cc([C+]2NCCN2)ccc1-c1ccc(-c2ccc([C+]3NCCN3)cc2)o1 | Active |  |  | Active |  | Active | Active |  | Survival (Plasmodium berghei [28]): 5 days |
| Cc1c(-c2ccc([C+]3NCC(C)N3)cc2)oc(-c2ccc([C+]3NCC(C)N3)cc2)c1C (stereo unspecified) |  | inactive |  |  |  |  |  |  |  |
| NNC(=O)c1ccc(-c2ccc(-c3ccc(C(=O)NN)cc3)o2)cc1 |  | inactive |  |  |  |  |  |  |  |
| CN1CCCN(C)[C+]1c1ccc(-c2ccc(-c3ccc([C+]4N(C)CCCN4C)cc3)o2)cc1.[Cl-].[Cl-] |  | inactive |  |  |  |  |  |  | Activity (Mus musculus [18]): Toxic; Activity (Mus musculus [6]): Toxic; Activity (Mus musculus [7]): Toxic |
| CC1CN[C+](c2ccc(-c3ccc(-c4ccc([C+]5NCC(C)N5)cc4)o3)cc2)N1.[Cl-].[Cl-] (stereo unspecified) | Active | inactive |  |  |  | Active | Active |  | Survival [8]: 0.6 days; Survival [20]: 3.2 days; Activity [22]: Active |
| Cc1c(-c2ccc([C+]3NCCN3)cc2)oc(-c2ccc([C+]3NCCN3)cc2)c1C.[Cl-].[Cl-] | Active | inactive | Active | Active |  | Active | Active |  | Survival [8]: 18 days; Activity [22]: Active; Survival [15]: 1.8 days |
| Cc1c(-c2ccc([C+](N)N)cc2)oc(-c2ccc([C+](N)N)cc2)c1C | Active | inactive | Active | Active | Active | Active | Active | Active |  |
| N=C(N)c1ccc(OCCCCCOc2ccc(C(=N)N)cc2)cc1 | Active |  | Active | Active | Active | Active | Active | Active | Activity [22]: Active |
| N[C+](N)c1ccc(-c2cc(Cl)c(-c3ccc([C+](N)N)cc3)o2)cc1 |  | inactive | Active |  | Active |  |  | Active | Activity [21]: Active; Activity [27]: Active |
| CCN(CC)CCCN[C+](N)c1ccc(-c2ccc(-c3ccc([C+](N)NCCCN(CC)CC)cc3)o2)cc1 |  | inactive |  |  |  |  |  |  |  |
